In ChEMBL document CHEMBL4052832, “Selective Inhibitors of Human Neuraminidase 3” (J Med Chem, 2018):
≈ marks a conversion by molar mass, not a printed value. Blank lines part the entries; values can stand above or below the molecule they belong to. Calls of active or inactive are those of the source. The calls are words filed in the database; no cut-off is given here.

Legend:
[1] = Half life in human liver microsomes at 20 uM by LC-MS analysis; type: ADME, microsome
[2] = Efflux ratio of apparent permeability from basolateral to apical side over apical to basolateral side of human Caco2 cells at 62.5 uM after 30 mins by LC-MS analysis; type: ADME, cell-based; settings: Caco-2
Procedure, shortened: (§1)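 Caco-2 monolayer permeation run in triplicate in the apical-to-basolateral and basolateral-to-apical directions. Compound at 62.5 μM in the donor chamber with 0.6% DMSO. Samples taken at 30 min for LC-MS. Papp = (dQ/dt)/(A × c0). Efflux ratio is Papp b→a over Papp a→b.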

[3] = Apparent permeability from apical side to basolateral side in human Caco2 cells at 62.5 uM after 30 mins by LC-MS analysis; type: ADME, cell-based; settings: Caco-2; procedure, shortened: as §1
[4] = Apparent permeability from basolateral side to apical side in human Caco2 cells at 62.5 uM after 30 mins by LC-MS analysis; type: ADME, cell-based; settings: Caco-2; procedure, shortened: as §1
[5] = Kinetic solubility of compound in 0.9% NaCl at 10 mM incubated in supersonic bath for 30 mins measured after 24 hrs by LC-MS analysis; type: physicochemical; settings: read-out: Kinetic_solubility
Procedure, shortened: (§2)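 Kinetic solubility. 10 mM DMSO stock diluted 1:100 into 0.1 M Tris-HCl pH 7.4, Prisma HT buffer, or 0.9% NaCl in water (final 1% DMSO). Sonicated 30 min at 25 °C, equilibrated 24 h at 25 °C, filtered (0.2 μm), diluted in MeOH and analysed by LC-MS. Single measurements.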

[6] = Kinetic solubility of compound in Tris-HCl buffer at pH 7.4 at 10 mM incubated in supersonic bath for 30 mins measured after 24 hrs by LC-MS analysis; type: physicochemical; settings: for solubility kinetic at 24 h, 10000 µM: Tris-HCl buffer, pH 7.4, read-out: Kinetic_solubility; procedure, shortened: as §2
[7] = Kinetic solubility of compound in Prisma HT 6.5 buffer at pH 7.4 at 10 mM incubated in supersonic bath for 30 mins measured after 24 hrs by LC-MS analysis; type: physicochemical; settings: pH 6.5, in the assay text read “at pH 6.5” for “at pH 7.4”, read-out: Kinetic_solubility; procedure, shortened: as §2
[8] = Octanol-water partition coefficient, log D of compound at pH 7.4 at 10 uM after 2 hrs by LC-MS based shake flask analysis; type: physicochemical
Procedure, shortened: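 Shake-flask log D at pH 7.4. Octanol and 0.1 M Tris-HCl pH 7.4, mutually saturated. Compound at 10 μM in buffer with 0.1% DMSO, at two octanol:buffer ratios, each in triplicate.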

[9] = target: T1, Sialidase-3 (Homo sapiens, UniProt Q9UQ49); experiment: Inhibition of human N-terminal MBP-fused NEU3 expressed in Escherichia coli using 4MU-NANA as substrate preincubated for 15 mins followed by substrate addition measured after 30 mins by fluorescence based assay
T1 sequence (Q9UQ49 whole entry): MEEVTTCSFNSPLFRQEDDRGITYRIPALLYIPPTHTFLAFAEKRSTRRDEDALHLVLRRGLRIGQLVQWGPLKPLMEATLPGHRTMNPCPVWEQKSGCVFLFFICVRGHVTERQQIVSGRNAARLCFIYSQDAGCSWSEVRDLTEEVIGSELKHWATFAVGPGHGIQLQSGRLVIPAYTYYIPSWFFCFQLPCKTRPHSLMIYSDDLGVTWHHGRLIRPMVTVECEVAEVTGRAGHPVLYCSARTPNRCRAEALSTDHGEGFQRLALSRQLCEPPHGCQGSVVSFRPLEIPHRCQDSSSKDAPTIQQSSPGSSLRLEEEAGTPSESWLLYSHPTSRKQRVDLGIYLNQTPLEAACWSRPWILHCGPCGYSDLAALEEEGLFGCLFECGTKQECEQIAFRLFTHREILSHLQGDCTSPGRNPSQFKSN

[10] = target: T2, Sialidase-1 (Homo sapiens, UniProt Q99519); experiment: Inhibition of human CathA-IRES-6His-tagged NEU1 expressed in HEK293T cells using 4MU-NANA as substrate preincubated for 15 mins followed by substrate addition measured after 30 mins by fluorescence based assay; type: cell-based, HEK-293T
[11] = target: Sialidase-1 (Mus musculus) (UniProt O35657); experiment: Inhibition of NEU1 in NEU3/NEU4 double knockout C57BL6 mouse brain homogenate up to 150 uM using 4MU-NANA as substrate after 30 mins
Procedure, shortened: (§3)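 Brains from 12-week-old WT, neu1−/−, neu3−/− or neu3−/−neu4−/− mice, snap-frozen and homogenized in water; protein by Bradford. Acidic neuraminidase assayed at pH 4.6 using homogenate equal to 300 μg protein, inhibitor 0–150 μM and 200 μM 4MU-NANA, 37 °C for 30 min. Stopped with 0.4 M glycine pH 10.5. Activity relative to no-inhibitor, mean ± SD of 6–12 experiments.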

[12] = target: Sialidase NEU1/NEU4 (Mus musculus) (UniProt O35657+Q8BZL1); experiment: Inhibition of NEU1/NEU4 in NEU3 knockout C57BL6 mouse brain homogenate up to 150 uM using 4MU-NANA as substrate after 30 mins relative to control; procedure, shortened: as §3
[13] = target: Sialidase NEU3/NEU4 (Mus musculus) (UniProt Q9JMH7+Q8BZL1); experiment: Inhibition of NEU3/NEU4 in NEU1 knockout C57BL6 mouse brain homogenate using 4MU-NANA as substrate after 30 mins; procedure, shortened: as §3
[14] = target: Sialidase-1 (Mus musculus) (UniProt O35657); experiment: Inhibition of NEU1 in C57BL6 mouse brain homogenate using 4MU-NANA as substrate at 150 uM after 30 mins; procedure, shortened: as §3
[15] = target: Sialidase-1 (Mus musculus) (UniProt O35657); experiment: Inhibition of NEU1 in C57BL6 mouse brain homogenate assessed as residual activity at 50 uM using 4MU-NANA as substrate after 30 mins relative to control; procedure, shortened: as §3
[16] = target: T3, Sialidase-4 (Homo sapiens, UniProt Q8WWR8); experiment: Inhibition of human N-terminal MBP-fused NEU4 expressed in Escherichia coli using GM3 as substrate preincubated for 15 mins followed by substrate addition measured after 30 mins by fluorescence based assay
T3 sequence (Q8WWR8 whole entry): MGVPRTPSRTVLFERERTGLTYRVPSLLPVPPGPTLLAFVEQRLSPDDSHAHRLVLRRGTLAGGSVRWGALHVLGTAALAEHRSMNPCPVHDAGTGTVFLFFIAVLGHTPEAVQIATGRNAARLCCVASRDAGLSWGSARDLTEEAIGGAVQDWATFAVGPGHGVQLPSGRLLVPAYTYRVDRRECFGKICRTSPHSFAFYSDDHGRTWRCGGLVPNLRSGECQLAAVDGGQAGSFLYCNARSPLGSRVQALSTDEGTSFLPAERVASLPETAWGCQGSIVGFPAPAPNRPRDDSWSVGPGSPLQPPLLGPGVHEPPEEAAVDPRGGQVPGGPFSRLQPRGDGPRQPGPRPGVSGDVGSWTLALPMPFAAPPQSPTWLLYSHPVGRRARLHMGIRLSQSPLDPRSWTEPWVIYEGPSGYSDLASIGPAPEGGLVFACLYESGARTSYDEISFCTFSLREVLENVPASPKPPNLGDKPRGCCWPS

[17] = target: T1, Sialidase-3; experiment: Inhibition of human N-terminal MBP-fused NEU3 expressed in Escherichia coli using GM3 as substrate preincubated for 15 mins followed by substrate addition measured after 30 mins by fluorescence based assay
Procedure, shortened: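 GM3 hydrolysis in 0.1 M sodium acetate pH 4.5. Serially diluted inhibitors preincubated with enzyme 15 min at 0 °C, then GM3 added to 500 μM for 30 min at 37 °C. Quenched with fresh 0.2 M sodium borate pH 10.2, then malononitrile added to form a fluorescent adduct with freed sialic acid; ex 357/em 434 nm.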

[18] = target: T3, Sialidase-4; experiment: Inhibition of human N-terminal MBP-fused NEU4 expressed in Escherichia coli using 4MU-NANA as substrate preincubated for 15 mins followed by substrate addition measured every minute for 30 mins by fluorescence based assay
[19] = target: T1, Sialidase-3; experiment: Inhibition of human N-terminal MBP-fused NEU3 expressed in Escherichia coli using 4MU-NANA as substrate preincubated for 15 mins followed by substrate addition measured every minute for 30 mins by fluorescence based assay
[20] = target: T2, Sialidase-1; experiment: Inhibition of human CathA-IRES-6His-tagged NEU1 expressed in HEK293T cells using 4MU-NANA as substrate preincubated for 15 mins followed by substrate addition measured every minute for 30 mins by fluorescence based assay; type: cell-based; settings: hek-293t
Procedure, shortened: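 Ki determination. Enzyme preincubated with serially diluted inhibitor 15 min at 0 °C, then serial 4MU-NANA concentrations added.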

[21] = target: T3, Sialidase-4; experiment: Inhibition of human N-terminal MBP-fused NEU4 expressed in Escherichia coli using 4MU-NANA as substrate preincubated for 15 mins followed by substrate addition measured after 30 mins by fluorescence based assay
[22] = Inhibition in C57BL6 mouse brain homogenate at 10 uM using 4MU-NANA as substrate after 30 mins relative to control

Sialidase NEU3/NEU4 (Mus musculus), sequence (Q8BZL1 whole entry, looked up): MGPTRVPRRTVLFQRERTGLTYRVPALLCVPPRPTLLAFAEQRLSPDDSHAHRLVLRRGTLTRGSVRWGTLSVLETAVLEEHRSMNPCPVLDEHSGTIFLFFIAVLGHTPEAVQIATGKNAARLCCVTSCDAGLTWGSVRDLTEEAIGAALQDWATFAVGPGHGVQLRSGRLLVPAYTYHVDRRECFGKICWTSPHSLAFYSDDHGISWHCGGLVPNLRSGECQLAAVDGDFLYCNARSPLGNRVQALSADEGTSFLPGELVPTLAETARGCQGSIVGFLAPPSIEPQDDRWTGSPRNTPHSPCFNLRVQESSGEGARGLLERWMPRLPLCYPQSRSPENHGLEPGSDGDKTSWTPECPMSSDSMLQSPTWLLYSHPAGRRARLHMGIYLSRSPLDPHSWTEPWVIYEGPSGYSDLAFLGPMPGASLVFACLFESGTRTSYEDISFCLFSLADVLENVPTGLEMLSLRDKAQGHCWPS
Sialidase NEU3/NEU4 (Mus musculus), sequence (Q9JMH7 whole entry, looked up): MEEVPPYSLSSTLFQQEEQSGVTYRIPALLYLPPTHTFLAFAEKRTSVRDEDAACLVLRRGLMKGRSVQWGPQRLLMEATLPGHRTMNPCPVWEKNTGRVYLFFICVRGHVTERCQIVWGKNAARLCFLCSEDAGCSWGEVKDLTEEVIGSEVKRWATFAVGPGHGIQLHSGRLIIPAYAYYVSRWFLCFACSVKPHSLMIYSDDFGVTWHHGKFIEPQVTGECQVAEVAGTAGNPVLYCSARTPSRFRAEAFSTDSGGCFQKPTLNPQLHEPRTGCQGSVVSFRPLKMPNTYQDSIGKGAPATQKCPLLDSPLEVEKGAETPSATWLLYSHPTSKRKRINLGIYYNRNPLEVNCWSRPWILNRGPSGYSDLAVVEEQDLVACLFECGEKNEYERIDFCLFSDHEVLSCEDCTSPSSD

SMILES: CCCCOC(=O)C1=C[C@H](O)[C@@H](NC(C)=O)[C@H]([C@H](O)[C@H](O)Cn2cc(-c3ccc(-c4ccccc4)cc3)nn2)O1
half-life at 20 µM [1]: > 1.5 h
efflux ratio at 0.5 h, 62.5 µM [2]: 6.7
Papp A→B at 0.5 h, 62.5 µM [3]: 0.32 ×10⁻⁶ cm/s
Papp B→A at 0.5 h, 62.5 µM [4]: 2.2 ×10⁻⁶ cm/s
solubility kinetic at 24 h, 10000 µM [5]: 5 µg/mL (≈ 9.08 µM)
solubility kinetic at 24 h, 10000 µM [6]: 3.9 µg/mL (≈ 7.08 µM)
solubility kinetic at 24 h, 10000 µM [7]: 3.2 µg/mL (≈ 5.81 µM)
logD at 2 h, 10 µM [8]: 3.8

SMILES: CC(=O)N[C@H]1[C@H]([C@H](O)[C@H](O)Cn2cc(-c3ccc(C(=O)O)cc3)nn2)OC(C(=O)O)=C[C@@H]1NC(=O)NCCC(=O)O
IC50 [9]: > 500 µM
IC50 [10]: > 500 µM

SMILES: CC(=O)N[C@H]1[C@H]([C@H](O)[C@H](O)Cn2cc(-c3ccc(Oc4ccccc4)cc3)nn2)OC(C(=O)O)=C[C@@H]1O
IC50 [10]: > 500 µM

SMILES: CCCOC(=O)C1=C[C@H](O)[C@@H](NC(C)=O)[C@H]([C@H](O)[C@H](O)Cn2cc(-c3ccc(-c4ccccc4)cc3)nn2)O1
solubility kinetic at 24 h, 10000 µM [5]: 2.4 µg/mL (≈ 4.47 µM)
solubility kinetic at 24 h, 10000 µM [6]: 2.8 µg/mL (≈ 5.22 µM)
solubility kinetic at 24 h, 10000 µM [7]: 1.7 µg/mL (≈ 3.17 µM)

SMILES: CC(=O)N[C@H]1[C@H]([C@H](O)[C@H](O)CO)OC(C(=O)O)=C[C@@H]1NC(=N)N [ZANAMIVIR]
Ki [20]: Not Active
IC50 [10]: > 500 µM

Further lines, results first:

solubility kinetic at 24 h, 10000 µM [5]: 3.7 µg/mL (≈ 7.08 µM)
solubility kinetic at 24 h, 10000 µM [6]: 13.8 µg/mL (≈ 26.4 µM)
solubility kinetic at 24 h, 10000 µM [7]: 3.2 µg/mL (≈ 6.12 µM)
logD at 2 h, 10 µM [8]: 3.4
SMILES: CCOC(=O)C1=C[C@H](O)[C@@H](NC(C)=O)[C@H]([C@H](O)[C@H](O)Cn2cc(-c3ccc(-c4ccccc4)cc3)nn2)O1

inhibition [11]: inactive
inhibition [12]: 20%
inhibition [13]: Active
inhibition [14]: inactive
Activity [15]: 60%
IC50 [16]: 3.7 µM
IC50 [17]: 12 µM
Ki [18]: 0.26 µM
Ki [19]: 0.28 µM
Ki [20]: Not Active
IC50 [21]: 0.52 µM
IC50 [9]: 0.7 µM
IC50 [10]: > 500 µM
inhibition [22]: < 70%
SMILES: CC(=O)N[C@H]1[C@H]([C@H](O)[C@H](O)Cn2cc(-c3ccc(-c4ccccc4)cc3)nn2)OC(C(=O)O)=C[C@@H]1O

solubility kinetic at 24 h, 10000 µM [5]: > 1 µg/mL
Kinetic_solubility ([6]; buffer, pH 7.4, 10000 µM): 1.5 µg/mL
solubility kinetic at 24 h, 10000 µM [7]: > 1 µg/mL
logD at 2 h, 10 µM [8]: 2.3
SMILES: COC(=O)C1=C[C@H](O)[C@@H](NC(C)=O)[C@H]([C@H](O)[C@H](O)Cn2cc(-c3ccc(-c4ccccc4)cc3)nn2)O1
